How the values were obtained:
Assay type in all cases: functional
[1] = system: Mus musculus; assay: In vivo anticonvulsant activity in male albino mice using the maximal electroshock seizure(MES) test upon intraperitoneal administration, expressed as logarithm of effective dose; value ranges from 2.58 to 3.06
Method in brief: (§1)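 Mice (18–25 g) received the test agent intraperitoneally as a suspension in 0.5% (w/v) methylcellulose in water. A 60-cycle alternating current at 50 mA was applied for 0.2 s, and protection meant abolition of the hindlimb tonic extensor component. The ED50 was determined at the time of peak effect in groups of at least eight mice. At least two doses fell between 100% and 0% protection, and the 95% confidence interval was calculated by Finney's method.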

[2] = system: Mus musculus; assay: In vivo anticonvulsant activity in male albino mice using the maximal electroshock seizure(MES) test upon intraperitoneal administration (exp 1); settings: ip
Method in brief: (§2)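 Mice (18–25 g) received the compound ip as a suspension in 0.5% (w/v) methylcellulose in water. A 60-cycle alternating current of 50 mA was applied for 0.2 s. Protection was defined as abolition of the hindlimb tonic extensor component. […] ED50 and 95% confidence interval were calculated by Finney's methods.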

[3] = system: Mus musculus; assay: In vivo anticonvulsant activity in male albino mice using the maximal electroshock seizure(MES) test upon intraperitoneal administration (exp 2); settings: ip; method in brief: as §2
[4] = system: Mus musculus; assay: In vivo anticonvulsant activity in male albino mice using the maximal electroshock seizure(MES) test upon intraperitoneal administration (exp-2); settings: ip; method in brief: as §1
[5] = system: Mus musculus; assay: In vivo anticonvulsant activity in male albino mice using the maximal electroshock seizure(MES) test upon intraperitoneal administration (exp-1); settings: ip; method in brief: as §1
[6] = system: Mus musculus; assay: In vivo anticonvulsant activity in male albino mice using the maximal electroshock seizure(MES) test upon intraperitoneal administration, expressed as logarithm of effective dose; value ranges from 2.10 to 2.63
[7] = system: Mus musculus; assay: In vivo anticonvulsant activity in male albino mice using the maximal electroshock seizure(MES) test upon intraperitoneal administration, expressed as logarithm of effective dose; method in brief: as §1
[8] = system: Mus musculus; assay: In vivo anticonvulsant activity in male albino mice using the maximal electroshock seizure(MES) test upon intraperitoneal administration; value ranges from 44.4 to 59.9; settings: ip
[9] = system: Mus musculus; assay: In vivo anticonvulsant activity in male albino mice using the maximal electroshock (MES) test after intraperitoneal administration; value ranges from 26.7-37.8; settings: ip
[10] = system: Mus musculus; assay: Anticonvulsant activity in mice following i.p. treatment and Maximal Electroshock Seizure (MES) test.; method in brief: as §2
[11] = system: Mus musculus; assay: In vivo anticonvulsant activity in male albino mice using the maximal electroshock (MES) test after intraperitoneal administration; settings: ip; method in brief: as §1
[12] = system: Mus musculus; assay: In vivo anticonvulsant activity in male albino mice using the maximal electroshock seizure(MES) test upon intraperitoneal administration; value ranges from 15 to 19; settings: ip
[13] = system: Mus musculus; assay: In vivo anticonvulsant activity in male albino mice using the maximal electroshock (MES) test after intraperitoneal administration; value ranges from 34.9-54.3; settings: ip; method in brief: as §1
[14] = system: Mus musculus; assay: In vivo anticonvulsant activity in male albino mice using the maximal electroshock (MES) test after intraperitoneal administration (exp 2); settings: ip; method in brief: as §2
[15] = system: Mus musculus; assay: In vivo anticonvulsant activity in male albino mice using the maximal electroshock (MES) test after intraperitoneal administration (exp 1); settings: ip; method in brief: as §2
[16] = system: Mus musculus; assay: In vivo anticonvulsant activity in male albino mice using the maximal electroshock seizure(MES) test upon intraperitoneal administration, expressed as logarithm of effective dose; value ranges from 2.63 to 3.11
[17] = system: Mus musculus; assay: In vivo anticonvulsant activity in male albino mice using the maximal electroshock seizure(MES) test upon intraperitoneal administration; value ranges from 62.5 to 91; settings: ip
[18] = system: Mus musculus; assay: In vivo anticonvulsant activity in male albino mice using the maximal electroshock (MES) test after intraperitoneal administration; value ranges from 457.7-715; settings: ip
[19] = system: Mus musculus; assay: In vivo anticonvulsant activity in male albino mice using the maximal electroshock seizure(MES) test upon intraperitoneal administration; value ranges from 46 to 61; settings: ip
[20] = system: Mus musculus; assay: In vivo anticonvulsant activity in male albino mice using the maximal electroshock (MES) test after intraperitoneal administration; value ranges from 76.8-120; settings: ip; method in brief: as §1
[21] = system: Mus musculus; assay: In vivo anticonvulsant activity in male albino mice using the maximal electroshock (MES) test after intraperitoneal administration; value ranges from 85.7-151; settings: ip
[22] = system: Mus musculus; assay: In vivo anticonvulsant activity in male albino mice using the maximal electroshock seizure(MES) test upon intraperitoneal administration; value ranges from 14.6 to 41; settings: ip; method in brief: as §2

| Compound | Log ED50 [7] [uM kg-1] | Log ED50 [10] [uM kg-1] | other results |
| --- | --- | --- | --- |
| CCC(=O)NC(COC)C(=O)NCc1ccccc1 (configuration not stated) | – | – | Log ED50 [1]: 3.06 uM kg-1; ED50 [2]: > 100 mg/kg; ED50 [3]: < 300 mg/kg |
| CC(=O)N(C)C(C)C(=O)NCc1ccccc1 (configuration not stated) | – | – | ED50 [4]: < 100 mg/kg; ED50 [5]: > 30 mg/kg; Log ED50 [6]: 2.63 uM kg-1 |
| CC(=O)NC(C(=O)NCc1ccccc1)C1CCCO1 (configuration not stated) | 2.27 | – | ED50 [8]: 51.7 mg/kg |
| CC(=O)NC(C(=O)NCc1ccccc1)N1CC=CO1 (configuration not stated) | – | 2.05 | ED50 [9]: 31.4 mg/kg |
| CC(=O)NC(Nc1ccc(N)cc1)C(=O)NCc1ccccc1 (configuration not stated) | – | 2.75 | ED50 [11]: 176 mg/kg |
| CC(=O)NC(C(=O)NCc1ccccc1)c1nccs1 (configuration not stated) | 1.62 | – | – |
| CCOCC(NC(C)=O)C(=O)NCc1ccccc1 (configuration not stated) | 1.81 | – | ED50 [12]: 17 mg/kg |
| CC(=O)NC(C(=O)NCc1ccccc1)c1ncco1 (configuration not stated) | 1.58 | – | – |
| CC(=O)NC(C(=O)NCc1ccccc1)N(N)c1ccccc1 (configuration not stated) | – | 2.14 | ED50 [13]: 42.8 mg/kg |
| CCOC(NC(C)=O)C(=O)NCc1ccccc1 (configuration not stated) | – | 2.39 | – |
| CCC(NC)C(=O)NCc1ccccc1 (configuration not stated) | – | 2.69 | ED50 [14]: < 100 mg/kg; ED50 [15]: > 30 mg/kg |
| CNC(NC(C)=O)C(=O)NCc1ccccc1 (configuration not stated) | – | 2.28 | – |
| CC(=O)NC(C(=O)NCc1ccc(F)cc1)c1ccco1 (configuration not stated) | 1.64 | – | – |
| CC(=O)NC(C)C(=O)N(C)Cc1ccccc1 (configuration not stated) | – | – | ED50 [2]: > 100 mg/kg; Log ED50 [16]: 3.11 uM kg-1; ED50 [3]: < 300 mg/kg |
| CC(=O)NC(C(=O)NCc1ccccc1)n1cccn1 (configuration not stated) | – | 1.78 | – |
| CC(=O)NC(C)C(=O)NCc1cccc(F)c1 (configuration not stated) | 2.51 | – | ED50 [17]: 77.3 mg/kg |
| CC(=O)NC(C(=N)NOC(C)=O)C(=O)NCc1ccccc1 (configuration not stated) | – | 2.66 | ED50 [18]: 140 mg/kg |
| CCCC(N)C(=O)NCc1ccccc1 (configuration not stated) | – | 2.69 | ED50 [14]: < 100 mg/kg; ED50 [15]: > 30 mg/kg |
| O=C(NCc1ccccc1)C1CCCCN1 (configuration not stated) | 2.38 | – | ED50 [19]: 53 mg/kg |
| CC(=O)NC(C(=O)NCc1ccccc1)c1ccc(C)o1 (configuration not stated) | 1.83 | – | – |
| CC(=O)NC(C)C(=O)NCCCc1ccccc1 (configuration not stated) | – | 2.55 | ED50 [11]: 87.6 mg/kg |
| CC(=O)NC(C(=O)NCc1ccccc1)n1cccc1 (configuration not stated) | – | 2.47 | – |
| CC(=O)NC(C(=O)NCc1cc(F)ccc1F)c1ccco1 (configuration not stated) | 1.89 | – | – |
| CC(=O)NC(C(=O)NCc1ccccc1F)c1ccco1 (configuration not stated) | 2.14 | – | – |
| CC(=O)NC(Nc1cccc(N)c1)C(=O)NCc1ccccc1 (configuration not stated) | – | 2.5 | ED50 [20]: 98.6 mg/kg |
| CC(=O)NC(C)C(=O)NCc1ccccc1 (racemic) | 2.54 | – | – |
| CC(=O)NC(C(=N)NO)C(=O)NCc1ccccc1 (configuration not stated) | – | 2.63 | ED50 [21]: 112 mg/kg |
| CN1CSCC1C(=O)NCc1ccccc1 (configuration not stated) | 2.09 | – | ED50 [22]: 29.1 mg/kg |
| CONC(NC(C)=O)C(=O)NCc1ccccc1 (configuration not stated) | – | 1.39 | – |
| CCNC(NC(C)=O)C(=O)NCc1ccccc1 (configuration not stated) | – | 2.23 | – |
